Calls of active or inactive are those of the source. The rule behind the calls is not given here.
Assays:
[1] = tested on: Mus musculus; test: Potency index, ratio of chlordiazepoxide ED50 to compound ED50 for muscle relaxing activity in po dosed albino Swiss-Webster mouse; type: functional
[2] = tested on: Mus musculus; test: Potency index, ratio of chlordiazepoxide ED50 to compound ED50 for anticonvulsant activity in po dosed albino Swiss-Webster mouse assessed as reduction of maximum electro shock-induced seizure; type: functional
[3] = tested on: Mus musculus; test: Potency index, ratio of chlordiazepoxide ED50 to compound ED50 for hypnotic activity in po dosed albino Swiss-Webster mouse; type: functional
[4] = tested on: Mus musculus; test: Potency index, ratio of chlordiazepoxide ED50 to compound ED50 for anticonvulsant activity in po dosed albino Swiss-Webster mouse assessed as reduction of pentylenetetrazole-induced seizure; type: functional
[5] = tested on: Mus musculus; test: Potency index, ratio of chlordiazepoxide ED50 to compound ED50 for behavioral activity in po dosed albino Swiss-Webster mouse by fighting test; type: functional
[6] = Toxicity in po dosed albino Swiss-Webster mouse; type: organism-based; settings: in vivo
[7] = tested on: Mus musculus; test: Potency index, ratio of chlordiazepoxide ED50 to compound ED50 for anticonvulsant activity in po dosed albino Swiss-Webster mouse assessed as reduction of minimum electro shock-induced seizure; type: functional
[8] = tested on: Mus musculus; test: Anticonvulsant activity in po dosed albino Swiss-Webster mouse assessed as reduction of pentylenetetrazole-induced seizure; type: functional, organism-based
Method in brief: (§1)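 Oral dosing in male and female albino Swiss-Webster mice weighing 25–30 g, six mice per group. ED50 determined with 95% confidence limits.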

[9] = tested on: Mus musculus; test: Muscle relaxing activity in po dosed albino Swiss-Webster mouse; type: functional, organism-based; method in brief: as §1
[10] = 1-Octanol-aqueous phosphate buffer partition coefficient, log P of the compound at pH 7.35; type: physicochemical
Method in brief: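 Concentrations in each phase (C_oct, C_w) measured by UV spectrophotometry. P_oct = C_oct/C_w, reported as log P_oct.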

[11] = tested on: Mus musculus; test: Anticonvulsant activity in po dosed albino Swiss-Webster mouse assessed as reduction of minimum electro shock-induced seizure; type: functional, organism-based; method in brief: as §1
[12] = tested on: Mus musculus; test: Anticonvulsant activity in po dosed albino Swiss-Webster mouse assessed as reduction of maximum electro shock-induced seizure; type: functional, organism-based; method in brief: as §1

Row | SMILES | Ratio ED50 [1] | Ratio ED50 [2] | Ratio ED50 [3] | Ratio ED50 [4] | Ratio ED50 [5] | LD50 [6] | Ratio ED50 [7] | Activity [8] | Activity [9] | logD [10] | Activity [11] | Activity [12]
1 | CN1C(=O)C(OC(=O)C(Cl)(Cl)Cl)N=C(c2ccccc2)c2cc(Cl)ccc21 (centres undefined) | 1.93 | 5.2 | 0.9 | 15.3 | 1.3 | 5600 µmol/kg | 1.62 |  |  |  |  | 
2 | O=C1Nc2ccc(Cl)cc2C(c2ccccc2)=NC1OC(=O)C(Cl)(Cl)Cl (centres undefined) | 1.6 | 5.7 | 0.73 | 16.5 | 1.92 | 6850 µmol/kg | 1.32 |  |  |  |  | 
3 | CC1(C)OCC(COC2N=C(c3ccccc3)c3cc(Cl)ccc3NC2=O)O1 (centres undefined) |  |  | 0.52 |  | 1.7 | 9980 µmol/kg |  | inactive | inactive | 2.14 | inactive | inactive
4 | O=C1Nc2ccc(Cl)cc2C(c2ccccc2Cl)=NC1OCC(O)CO (centres undefined) | 1.25 | 4.68 | 0.58 | 36.8 | 15.3 | 7820 µmol/kg | 0.86 |  |  | 1.96 |  | 
5 | O=C1Nc2ccc(Cl)cc2C(c2ccccc2)=NC1OCC(O)CO (centres undefined) | 0.7 | 2.3 | 0.51 | 12.5 | 1.4 | 16600 µmol/kg | 0.52 |  |  | 1.71 |  | 
6 | CC(=O)OC[C@H]1O[C@@H](OCCOC2N=C(c3ccccc3)c3cc(Cl)ccc3NC2=O)[C@H](OC(C)=O)[C@@H](OC(C)=O)[C@@H]1OC(C)=O (mixture of isomers) | 0.75 | 3.4 | 0.76 | 13.8 | 1.83 | 17200 µmol/kg | 1.02 |  |  |  |  | 
7 | CN1CCN=C(c2ccccc2)c2cc(Cl)ccc21 [MEDAZEPAM] | 1.3 | 0.81 | 0.3 | 6.2 | 1 | 5240 µmol/kg | 0.32 |  |  | 4.05 |  | 
8 | O=C1Nc2ccc(Cl)cc2C(c2ccccc2)=NC1OCCO (centres undefined) | 1.3 | 0.58 | 0.35 | 10.3 | 1.7 | 18100 µmol/kg | 0.4 |  |  | 1.99 |  | 
9 | CN1C(=O)C(OCCO)N=C(c2ccccc2)c2cc(Cl)ccc21 (centres undefined) | 1.1 | 0.8 | 0.4 | 12.5 | 1.5 | 17400 µmol/kg | 8.3 |  |  | 1.98 |  | 
10 | CN1C(=O)C(OCC2COC(C)(C)O2)N=C(c2ccccc2)c2cc(Cl)ccc21 (centres undefined) |  |  | 2.3 |  | 1.9 | 9160 µmol/kg |  | inactive | inactive | 2.37 | inactive | inactive
11 | O=C1Nc2ccc(Cl)cc2C(c2ccccc2Cl)=NC1OCCO (centres undefined) | 1.86 | 1.2 | 0.65 | 33.6 | 17.8 | 9360 µmol/kg | 2.8 |  |  | 2.04 |  | 
12 | CC1(C)OCC(COC2N=C(c3ccccc3Cl)c3cc(Cl)ccc3NC2=O)O1 (centres undefined) |  |  | 2 |  | 2.3 | 7590 µmol/kg |  | inactive | inactive | 2.48 | inactive | inactive
13 | CC(=O)OC[C@H]1O[C@H](OCCOC2N=C(c3ccccc3)c3cc(Cl)ccc3NC2=O)[C@H](OC(C)=O)[C@@H](OC(C)=O)[C@@H]1OC(C)=O (mixture of isomers) | 0.68 | 3.6 | 0.9 | 13.4 | 1.78 | 17300 µmol/kg | 0.98 |  |  |  |  | 
14 | CNC1=Nc2ccc(Cl)cc2C(c2ccccc2)=[N+]([O-])C1 [CHLORDIAZEPOXIDE] |  |  |  |  |  |  |  |  |  | 2.5 |  | 
15 | CN1C(=O)C(OCC(O)CO)N=C(c2ccccc2)c2cc(Cl)ccc21 (centres undefined) | 0.8 | 0.38 | 0.42 | 10.3 | 1 | 16000 µmol/kg |  |  |  | 1.74 | inactive | 

Reference: ChEMBL document CHEMBL3244313, “Synthesis of some carbon-3 substituted 1,4-benzodiazepin-2-ones and their central nervous system effects” (J Med Chem, 1979)
